This is a sample that favours compounds with a hit; in the whole collection about 1.3% have one here.
Tb MetRS inh = blocks T. brucei methionyl-tRNA synthetase activity | purified T. brucei MetRS, ATP depletion, Kinase-Glo luminescence | inhibition, % at 11.9 µM | 360,000 compounds, 0.4% hits;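 active = inhibition above a per-plate cutoff of the control wells' mean inhibition plus 3 SD, cut at about 5.5% in these data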
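Assay system: T. brucei methionyl-tRNA synthetase, purified | Medium: HEPES buffer with MgCl2, KCl, DTT, spermine, BSA, pyrophosphatase | Compound: 11.9 µM single point | Incubation: 15 min enzyme-compound preincubation, 2 h reaction, 10 min detection, 25 °C | Measured by: Kinase-Glo luciferase luminescence reporting remaining unconsumed ATP | Measure: % inhibition normalized to control-well medians | Replication: Singlicate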
Hep lipid drop = modulators of hepatic lipid droplet formation; inhibition, % at 6.5 µM; 240,000 compounds, 0.4% hits; AML12 mouse hepatocytes, oleate lipid droplets, BODIPY imaging;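 active = lipid droplet intensity inhibited by at least 50%, with more than 500 cells counted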
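Assay system: AML12 hepatocytes (mouse); Probe or stimulus: oleic acid at 100 µM to induce lipid droplet formation; Dosing: compound at 6.5 µM only; Schedule: compound with oleate, overnight; Detection: fluorescence imaging, 20x objective, two fields per well; Measure: % inhibition of lipid droplet signal.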
HCV NS3 hel inh = blocks Hepatitis C virus NS3 helicase unwinding | inhibition, % at 10.9 µM | 290,000 compounds, 0.56% hits | NS3 helicase DNA unwinding, Cy5 molecular beacon fluorescence;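 active = inhibition above the mean of all tested compounds plus 3 SD, set per campaign, cut at about 35% in these data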
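assay system = NS3 helicase fragment of HCV | buffer or medium = MOPS pH 6.5, MgCl2, DTT, Tween20, BSA | timing = 60 min unwinding reaction at 25 °C after ATP addition | signal = Cy5 beacon fluorescence read at start and 1 h | read-out basis = % inhibition of unwinding | control set = low DMSO, high thioflavine S at 110 µM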
core dimer inh = blocks dimerization of HCV core protein | TR-FRET GST/Flag-core106 dimerization, 1536-well | inhibition, % at 5 µM | 300,000 compounds, 0.33% hits | AID 1899;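 active = inhibition above the mean of all tested compounds plus 3 SD, set per screening campaign, cut at about 45% in these data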
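Material: Tagged HCV core106 pair (GST and Flag) | Amount: GST-core106 13.5 nM, Flag-core106 17 nM | Medium: KF-containing HEPES buffer, pH 7.45, DTT, CHAPS, BSA | Reagent: Eu donor and XL665 acceptor anti-tag antibodies | Schedule: 4 h at 22.5 °C | Technique: Time-resolved FRET, ex 340 nm, em 617 and 671 nm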
Hits are given with their value; 0 = inactive; ? = inconclusive; - = not tested or not shown.

SMILES	Tb MetRS inh	Hep lipid drop	HCV NS3 hel inh	core dimer inh
Cc1cccc(OCc2nc(C#N)c(NCc3ccc4c(c3)OCO4)o2)c1	0	-	0	0
COc1ccc(OC)c(NC(=O)CCNC(=O)N2CC(=O)Nc3ccccc32)c1	0	-	-	-
Cc1cc(C=C2C(=O)CCCC2=O)c(C)n1-c1ccccc1	0	0	0	55
Cc1ccc(C(C(=O)NC2CCCC2)N(C(=O)CNC(=O)c2ccco2)c2ccccc2)o1 (stereo not drawn)	0	0	0	0
CCCCN1CC2([N+](=O)[O-])C=CC(=O)C([N+](=O)[O-])(C1)C2CC(=O)c1ccccc1 (stereo not drawn)	0	0	0	0
CC(=O)C(=Cc1cccc(C#N)c1)C(=O)c1ccccc1	0	-	-	-
O=C(Nc1ccc2nc(-c3ccco3)c(-c3ccco3)nc2c1)NC1CC1	0	0	47	-
Cc1cc(NC(=O)CSc2nc3ccccc3c(=O)n2Cc2ccccc2)no1	0	-	0	0
O=C(OCc1nc2ccccc2[nH]1)C12CC3CC(CC(C3)C1)C2	47	-	0	0
Oc1ccc(Br)cc1/C=N/n1c(-c2ccccc2)n[nH]c1=S	0	0	0	0
CCn1cc(C(=O)NCc2ccco2)c(=O)c2cc(F)c(N3CCN(C(=O)c4ccco4)CC3)cc21	0	0	0	55.9
Cc1ccc(-n2nnnc2SCC(=O)Nc2ccc3c(c2)COC3=O)cc1C	0	0	0	49
O=C(NCC1CCCO1)c1cc(S(=O)(=O)N2CCCCC2)ccc1Cl (stereo not drawn)	0	-	-	-
Cc1nc2c(OCc3cccc(Cl)c3)cccn2c1N(C)Cc1cccs1	0	-	-	-
CC1CCc2c(sc(NC(=O)c3ccc(Cn4cc([N+](=O)[O-])cn4)o3)c2C#N)C1 (stereo not drawn)	0	-	0	85
O=C(COC(=O)CCN1C(=O)/C(=C\C=C\c2ccccc2)SC1=S)Nc1cc(F)ccc1F	0	0	0	60
Nc1c(C(=O)Nc2ccc(S(=O)(=O)N3CCCC3)cc2)sc2nc3ccc(OC(F)(F)F)cc3cc12	0	0	0	63
Cc1cc(N2C(=O)C=CC2=O)c([N+](=O)[O-])cc1C	0	0	0	48
CCCCn1c(SCC(=O)c2ccc(OC)cc2OC)nc2cc(S(N)(=O)=O)ccc21	0	-	0	78.8
Cc1cc(NC(=O)CSc2nnc(-c3ccoc3C)n2N)no1	0	-	0	0
O=C(C1=NOC2(C1)C(=O)Nc1ccccc12)N1CCOCC1 (stereo not drawn)	0	-	-	-
CCN(c1ccccc1)S(=O)(=O)c1ccc(OC)c(NC(=O)c2ccco2)c1	0	-	-	-
O=C(Nc1ccnn1C1CCN(Cc2ccn[nH]2)CC1)c1ccccc1	0	0	0	0
COc1ccc2oc(C(=O)Nc3ccc(N4CCOCC4)cc3)c(C)c2c1	0	-	-	86
COC(=O)COc1cccc(NC(=O)c2ccc(C)cc2)c1	0	-	0	0
SMILES	Tb MetRS inh	Hep lipid drop	HCV NS3 hel inh	core dimer inh
N#C/C(=C\c1sc(N2CCOCC2)nc1-c1ccccc1)C(=O)Nc1cccc2ccccc12	-	55.6	0	-
Oc1ccc(/C=N/N(c2ccccc2)c2ccccc2)c(O)c1O	0	0	0	52
CCOC(=O)[C@]12CCCC=C1N(CCc1ccc(OC)c(OC)c1)C(=O)[C@H](CC(=O)NCC13CC4CC(CC(C4)C1)C3)C2	0	-	-	-
c1coc(-c2ccnc3nc(-n4cccc4)nn23)c1	0	-	0	56
O=C(Nc1ccc(F)cc1)C(c1cccc(F)c1)N1CCN(c2cccc(C(F)(F)F)n2)CC1 (stereo not drawn)	0	-	-	-
Cc1sc(NC(=O)Cn2[nH]c(=O)c3ccccc3c2=O)nc1-c1ccccc1	0	0	0	49
COc1ccc(Oc2nc(C)nc3c2oc2ccccc23)cc1	0	-	0	0
CC1CCCc2sc3nc(NCc4ccco4)n4ncnc4c3c21 (stereo not drawn)	0	0	0	0
Cc1cccc(NC(=S)/N=C(\N)Nc2nc(C)c3cc(C)ccc3n2)c1	0	0	0	0
O=C(NCc1ccco1)c1c2c(nc3ccccc13)CCC2	0	-	0	91
COC(=O)CN1C(=S)N(Cc2ccccc2)C(=O)C1CC(=O)Nc1ccc(Br)cc1 (stereo not drawn)	64	-	0	0
O=C1Cc2ccccc2C(=O)N1	22	-	-	-
CCc1nc2ccc(C(=O)N3CCN(S(=O)(=O)CC)CC3)cn2c1N(CC)Cc1cccc(Br)c1	0	-	-	-
COc1c2c(nc3occc13)C(CC=C(C)C)(OC)C(O)CC2 (stereo not drawn)	0	0	0	0
O=C(N[C@H]1CC[C@H](CCNS(=O)(=O)c2ccc(Cl)cc2)O[C@@H]1CO)c1cccc(F)c1	0	-	-	-
Cc1nn(CC(=O)OCC(=O)Nc2cccc(S(N)(=O)=O)c2)c(C)c1[N+](=O)[O-]	0	-	-	-
O=C(CSc1c2c(nc3ccccc13)CCCC2)NCc1ccco1	0	0	0	0
O=C(/C=C/c1ccccc1)c1cc(Br)ccc(=O)c1O	0	-	0	0
O=C(COc1ccc(/C=N/NC(=O)c2ccccc2O)cc1)Nc1ccc([N+](=O)[O-])cc1	0	0	0	50
CN(CC(=O)Nc1sccc1C#N)C1CCCCC1	0	0	0	51
CCCCCCNC(=O)c1cc(-c2ccco2)nc2ccccc12	0	0	0	64
Cc1ccc(-c2cc(C(=O)N3CCN(c4ccc(F)cc4)CC3)c3ccccc3n2)o1	0	-	0	49
Cc1ccc(S(=O)(=O)Nc2ccccc2C(=O)OC(C)C(=O)Nc2ccc3ccccc3c2)cc1[N+](=O)[O-] (stereo not drawn)	0	0	0	47
O=C(COc1ccc(/C=N/NC(=O)c2ccncc2)cc1)Nc1cccc([N+](=O)[O-])c1	0	0	0	0
CCOc1ccc(C(C)=O)cc1CSc1nnc(-c2ccoc2C)n1N	0	-	0	46
SMILES	Tb MetRS inh	Hep lipid drop	HCV NS3 hel inh	core dimer inh
Cc1ccc(C)c2[nH]c(=O)c(C(c3nnnn3CCc3ccccc3)N3CCOCC3)cc12 (stereo not drawn)	0	-	0	0
Nc1ccc(O)c(-c2nc3ccccc3s2)c1	0	-	0	82
Cc1c(C(=O)OCc2ccccc2)[nH]c2c1C(=O)CC(c1ccco1)C2 (stereo not drawn)	0	?	0	51
CC1(C(=O)NS(=O)(=O)C2CC2)CCN(C(=O)c2cccc(OC(F)(F)F)c2)C1 (stereo not drawn)	0	-	-	-
Cc1ccc(N=Cc2ccc(N(C)C)cc2)cc1	0	-	0	0
CCOC(=O)c1cc(-c2ccco2)nc2c1c(C)nn2-c1ccccc1	0	-	0	58.7

Source: PubChem
